Assay results as given in ChEMBL document CHEMBL1938334, “Quinoline tricyclic derivatives. Design, synthesis and evaluation of the antiviral activity of three new classes of RNA-dependent RNA polymerase inhibitors” (Bioorg Med Chem, 2011).

Key:
[1] = Cytotoxicity against human MT4 cells after 96 hrs by MTT assay; format: cell-based
Summary of the method: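 Exponentially growing MT-4 cells seeded at 1×10^5 cells/mL in RPMI-1640 with 10% FBS, penicillin and streptomycin. Incubated with serial compound dilutions at 37 °C, 5% CO2 for 96 h; viability by MTT. CC50 by linear regression relative to untreated controls; mean of three independent determinations.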

[2] = system: Human immunodeficiency virus 1; test: Antiviral activity against HIV1 3B infected in human MT4 cells assessed as inhibition of virus-induced cytopathogenicity after 4 days by MTT assay; format: functional, organism-based; settings: Human immunodeficiency virus 1, 3B, MT4, 96 h
Summary of the method: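 MT-4 cells (1×10^4 per well) were infected with HIV-1 IIIB at 100 CCID50, m.o.i. 0.01, together with serial compound dilutions. Viability was read by MTT after 4 days at 37 °C. EC50 was taken by linear regression versus untreated controls. Mean of three determinations.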

[3] = Cytotoxicity against MDBK cells after 48 to 96 hrs by MTT assay; format: cell-based, Bos taurus; settings: cattle
Summary of the method: (§1)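 MDBK seeded at 6×10^5 and BHK at 1×10^6 cells/mL in MEM-Earle's with L-glutamine, 1 mM pyruvate, kanamycin, plus 10% horse serum (MDBK) or 10% FBS (BHK). Cells were grown at 37 °C, 5% CO2 with serial compound dilutions (DMSO stocks diluted in medium). Viability by MTT after 48–96 h. CC50 was taken by linear regression versus untreated controls; three independent determinations.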

[4] = Antiviral activity against Bovine viral diarrhea virus 1-NADL infected in MDBK cells assessed as inhibition of virus-induced cytopathogenicity after 3 to 4 days by MTT assay; format: functional, cell-based; settings: Bovine viral diarrhea virus isolates and strains
Summary of the method: (§2)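 Host cells were seeded in 96-well plates at 3×10^4 cells/well (MDBK) or 5×10^4 cells/well (BHK-21) and grown to confluent monolayers overnight. They were infected at m.o.i. 0.01 in maintenance MEM with 0.5% inactivated FBS. Serial compound dilutions were added after 1 h. Viability was read by MTT after 3–4 days at 37 °C. EC50 was taken by linear regression against untreated controls. Mean of three determinations.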

[5] = Cytotoxicity against BHK21 cells after 48 to 96 hrs by MTT assay; format: cell-based, Mesocricetus auratus, BHK-21; settings: hamster; summary of the method: as §1
Yellow fever virus = test: Antiviral activity against Yellow fever virus 17D Stamaril Pasteur J07B01 infected in hamster BHK21 cells assessed as inhibition of virus-induced cytopathogenicity after 3 to 4 days by MTT assay; format: functional, cell-based; settings: Stamaril Pasteur J07B01, BHK-21; summary of the method: as §2
Reovirus sp. = test: Antiviral activity against Reovirus type-1 3651 infected in hamster BHK21 cells assessed as inhibition of virus-induced cytopathogenicity after 3 to 4 days by MTT assay; format: functional, organism-based; settings: Reovirus sp., 3651, BHK-21; summary of the method: as §2
[6] = Cytotoxicity against african green monkey Vero 76 cells after 48 to 96 hrs by crystal violet staining; format: cell-based; settings: chlorocebus sabaeus
Summary of the method: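 Vero-76 cells were seeded at 4×10^5 cells/mL in D-MEM with L-glutamine, kanamycin and 10% FBS, then exposed to serial compound dilutions at 37 °C, 5% CO2 for 48–96 h. Viability was read by crystal violet staining. 50% cytotoxic concentration by linear regression relative to untreated controls; mean of three independent determinations.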

Coxsackievirus B5 = test: Antiviral activity against Human coxsackievirus B5 Ohio-1 infected in african green monkey Vero 76 cells assessed as reduction of virus-induced plaque formation after 3 days using crystal violet staining; format: functional, organism-based; settings: Enterovirus B, Ohio-1, Vero, 72 h
Poliovirus 1 = test: Antiviral activity against Human poliovirus 1 strain Sabin Chat infected in african green monkey Vero 76 cells assessed as virus-induced reduction of plaque formation after 2 days using crystal violet staining; format: functional, cell-based; settings: Enterovirus C, 48 h
Human orthopneumovirus = test: Antiviral activity against Human respiratory syncytial virus A2 infected in african green monkey Vero 76 cells assessed as reduction of virus-induced plaque formation after 5 days using crystal violet staining; format: functional, organism-based; settings: 120 h
[7] = system: Vesicular stomatitis Indiana virus; test: Antiviral activity against clinical isolate Vesicular stomatitis Indiana virus infected in african green monkey Vero 76 cells assessed as reduction of virus-induced plaque formation after 2 days using crystal violet staining; format: functional, organism-based; settings: 48 h
[8] = Antiviral activity against Vaccinia virus Lister Elstree infected in african green monkey Vero 76 cells assessed as reduction of virus-induced plaque formation after 3 days using crystal violet staining; format: functional, cell-based; settings: 72 h
Human alphaherpesvirus 1 = test: Antiviral activity against Human herpesvirus 1 strain KOS infected in african green monkey Vero 76 cells assessed as reduction of virus-induced plaque formation after 3 days using crystal violet staining; format: functional, organism-based; settings: Human alphaherpesvirus 1, KOS, 72 h
CCRF-CEM = test: Cytotoxicity against human CCRF-CEM cells after 96 hrs by MTT assay; format: functional
Summary of the method: (§3)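 Cells were seeded at 1×10^5 cells/mL: leukaemia/lymphoma lines in RPMI-1640, solid tumour and fibroblast lines in specific media, all with 10% FCS. Serial compound dilutions were applied for 96 h at 37 °C, 5% CO2, under conditions allowing controls at least three rounds of multiplication. Viability was read by MTT. CC50 by linear regression. Mean of three determinations.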

CCRF-SB = test: Cytotoxicity against human CCRF-SB cells after 96 hrs by MTT assay; format: functional; summary of the method: as §3
SK-MEL-28 = test: Cytotoxicity against human SK-MEL-28 cells after 96 hrs by MTT assay; format: functional; settings: SK-MEL-28, 96 h; summary of the method: as §3
MCF7 = test: Cytotoxicity against human MCF7 cells after 96 hrs by MTT assay; format: functional; settings: MCF7, 96 h; summary of the method: as §3
SK-MES-1 = test: Cytotoxicity against human SKMES1 cells after 96 hrs by MTT assay; format: functional; settings: SK-MES-1, 96 h; summary of the method: as §3
HepG2 = test: Cytotoxicity against human HepG2 cells after 96 hrs by MTT assay; format: functional; settings: HepG2, 96 h; summary of the method: as §3
DU-145 = test: Cytotoxicity against human DU145 cells after 96 hrs by MTT assay; format: functional; settings: DU-145, 96 h; summary of the method: as §3
[9] = Cytotoxicity against human CRL7065 cells after 96 hrs by MTT assay; format: cell-based, CRL-7065
Summary of the method: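 Foreskin fibroblasts seeded at 1×10^5 cells/mL in specific medium with 10% FCS and antibiotics; serial compound dilutions, 37 °C, 5% CO2, 96 h, under conditions allowing untreated controls at least three rounds of multiplication. MTT read-out; concentration reducing proliferation by 50% by linear regression versus untreated controls; three independent determinations.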

[10] = Cytotoxicity against human GS4.1 cells; format: cell-based
Summary of the method: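 Huh-7 cells carrying HCV genotype 1b subgenomic replicon, grown in D-MEM/10% FBS with 0.5 mg/mL G418. Seeded at 7.5×10^3 cells/well with two-fold serial dilutions (top 75 μM), incubated 72 h at 37 °C. Viability by MTS-type Cell Titer 96 Aqueous One reagent; CC50 from % cytotoxicity versus concentration curves.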

Hepatitis C virus = test: Antiviral activity against HCV1b infected in human GS4.1 cells assessed as inhibition of virus-induced cytopathogenicity by measuring viral NS4A protein level after 72 hrs by ELISA; format: functional, organism-based, Hepacivirus hominis; settings: genotype 1b
Summary of the method: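 GS4.1 cells are Huh-7 cells carrying a genotype 1b subgenomic replicon, kept in 0.5 mg/mL G418. They were seeded at 7.5×10^3 cells/well with two-fold serial dilutions of compound (top 75 μM) and incubated 72 h at 37 °C. Huh-7 cells without the replicon served as negative control. NS4A was measured by cell ELISA with anti-NS4A mAb A-236, peroxidase and o-phenylenediamine, A492. EC50 came from four-parameter sigmoidal fit.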

[11] = Inhibition of Bovine viral diarrhea virus 1-NADL recombinant NS5B Cdelta 21 RNA dependent RNA polymerase expressed in Escherichia coli (DE3) using GTP as substrate preincubated for 30 mins before substrate addition measured after 120 mins by fluorescence assay
[12] = Inhibition of HCV1b BK 6xHis-tagged recombinant NS5B Cdelta 21 RNA dependent RNA polymerase expressed in Escherichia coli (DE3) using GTP as substrate preincubated for 30 mins before substrate addition measured after 120 mins by fluorescence assay; design: species or system Hepatitis C virus (isolate BK)
Summary of the method: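 His-tagged NS5B (BVDV C-terminal Δ24; HCV1b Δ21) from E. coli Rosetta 2(DE3)pLysS, Ni-NTA purified, 500–600 ng per 20 μL. The template was poly(rC) 10 μg/mL and the primer oligo(rG)12 0.1 μg/mL, with GTP 80 μM. Buffer: 20 mM Tris pH 7.0, 0.5 mM MnCl2 or 5 mM MgCl2, 5% DMSO. Enzyme/drug 30 min at RT, then GTP added; 120 min at 37 °C (BVDV) or 25 °C (HCV). Read-out was dsRNA dye fluorescence (ex 480/em 520). IC50 from dose–response fits.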

WIL2-NS = test: Cytotoxicity against human WIL2-NS cells after 96 hrs by MTT assay; format: functional; summary of the method: as §3
[13] = Cytotoxicity against human MRC5 cells after 96 hrs by MTT assay; format: cell-based; summary of the method: as §3

CC(C)c1nc2c(Cl)c3ncccc3cc2[nH]c1=O
CC50 at 96 h [1]: 100 µM
EC50 [2]: > 100 µM
CC50 [3]: > 100 µM
EC50 [4]: 100 µM
CC50 [5]: > 100 µM
EC50 (Yellow fever virus): > 100 µM
EC50 (Reovirus sp.): > 100 µM
CC50 [6]: > 100 µM
EC50 (Coxsackievirus B5): > 100 µM
EC50 (Poliovirus 1): > 100 µM
EC50 (Human orthopneumovirus): > 100 µM
EC50 [7]: > 100 µM
EC50 [8]: > 100 µM
EC50 (Human alphaherpesvirus 1): > 100 µM

CCOC(=O)C(C)c1nc2c(Cl)c3ncccc3cc2[nH]c1=O (stereo not given)
CC50 at 96 h [1]: 11 µM
EC50 [2]: > 11 µM
CC50 [3]: > 100 µM
EC50 [4]: 10 µM
CC50 [5]: 75 µM
EC50 (Yellow fever virus): 50 µM
EC50 (Reovirus sp.): > 75 µM
CC50 [6]: > 100 µM
EC50 (Coxsackievirus B5): > 100 µM
EC50 (Poliovirus 1): > 100 µM
EC50 (Human orthopneumovirus): 62 µM
EC50 [7]: > 100 µM
EC50 [8]: > 100 µM
EC50 (Human alphaherpesvirus 1): > 100 µM

O=c1[nH]c2cc3cccnc3c(Cl)c2nc1-c1ccccc1
CC50 (CCRF-CEM): 16 µM
CC50 (CCRF-SB): 19 µM
CC50 (SK-MEL-28): 5.6 µM
CC50 (MCF7): 7.6 µM
CC50 (SK-MES-1): 8 µM
CC50 (HepG2): 8 µM
CC50 (DU-145): 7.4 µM
CC50 at 96 h [9]: 16 µM
CC50 at 96 h [1]: 22 µM
EC50 [2]: > 22 µM
CC50 [3]: > 100 µM
EC50 [4]: 11 µM
CC50 [5]: > 100 µM
EC50 (Yellow fever virus): > 100 µM
EC50 (Reovirus sp.): > 100 µM
CC50 [6]: > 100 µM
EC50 (Coxsackievirus B5): > 100 µM
EC50 (Poliovirus 1): > 100 µM
EC50 (Human orthopneumovirus): 12 µM
EC50 [7]: > 100 µM
EC50 [8]: > 100 µM
EC50 (Human alphaherpesvirus 1): > 100 µM
CC50 [10]: 11 µM
EC50 (Hepatitis C virus): > 11 µM
IC50 [11]: 1000 nM
IC50 [12]: > 10 µM

O=c1[nH]c2cc3cccnc3c(Cl)c2nc1Cc1ccccc1
CC50 (CCRF-CEM): 19 µM
CC50 (WIL2-NS): 33 µM
CC50 (CCRF-SB): 25 µM
CC50 (SK-MEL-28): > 100 µM
CC50 (MCF7): > 100 µM
CC50 (SK-MES-1): > 100 µM
CC50 (HepG2): 72 µM
CC50 (DU-145): ≥ 100 µM
CC50 at 96 h [9]: > 100 µM
CC50 at 96 h [1]: 15 µM
EC50 [2]: > 15 µM
CC50 [3]: > 100 µM
EC50 [4]: 2.6 µM
CC50 [5]: > 100 µM
EC50 (Yellow fever virus): > 100 µM
EC50 (Reovirus sp.): > 100 µM
CC50 [6]: 88 µM
EC50 (Coxsackievirus B5): > 88 µM
EC50 (Poliovirus 1): > 88 µM
EC50 (Human orthopneumovirus): > 88 µM
EC50 [7]: > 88 µM
EC50 [8]: > 88 µM
EC50 (Human alphaherpesvirus 1): > 88 µM
CC50 [10]: 65 µM
EC50 (Hepatitis C virus): > 65 µM
IC50 [11]: 1200 nM
IC50 [12]: > 10 µM

O=c1[nH]c2cc3c(O)ccnc3c(Cl)c2nc1-c1ccccc1
CC50 at 96 h [1]: > 100 µM
EC50 [2]: > 100 µM
CC50 [3]: > 100 µM
EC50 [4]: 100 µM
CC50 [5]: > 100 µM
EC50 (Yellow fever virus): > 100 µM
EC50 (Reovirus sp.): > 100 µM
CC50 [6]: ≥ 100 µM
EC50 (Coxsackievirus B5): > 100 µM
EC50 (Poliovirus 1): > 100 µM
EC50 (Human orthopneumovirus): > 100 µM
EC50 [7]: > 100 µM
EC50 [8]: > 100 µM
EC50 (Human alphaherpesvirus 1): ≥ 100 µM

CC[C@@]1(O)C(=O)OCc2c1cc1n(c2=O)Cc2cc3ccccc3nc2-1 [CAMPTOTHECIN]
CC50 (CCRF-CEM): 0.003 µM
CC50 (WIL2-NS): 0.005 µM
CC50 (CCRF-SB): 0.004 µM
CC50 (SK-MEL-28): 0.07 µM
CC50 (MCF7): 0.02 µM
CC50 (SK-MES-1): 0.03 µM
CC50 (HepG2): 0.02 µM
CC50 (DU-145): 0.015 µM
CC50 at 96 h [13]: 200 nM
CC50 at 96 h [9]: 0.3 µM
